# hERG protect: compounds protecting human hERG from proarrhythmic drug block; activation (rescue from dofetilide block), less the hit threshold, % at 10 µM; Q12809; AID 1511; CHO-hERG, FluxOR thallium flux, dofetilide IC70 present; 0.51% of 310,000 active;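 active means activation above the mean of controls blocked by dofetilide plus 5 SD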;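 further: thallium influx through hERG after potassium depolarization seen as dye fluorescence rise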
# KCNQ1 act: human KCNQ1 channel potentiation or activation; B-score at 10 µM; 0.35% of 310,000 active; CHO-K1 KCNQ1, thallium flux FluxOR fluorescence; active compounds read high; P51787;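 active means fluorescence ratio B-score, a plate-corrected score, at least three library SD, with initial intensity B-score within 5 SD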
#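 Assay system: CHO-K1 cells stably expressing KCNQ1; Medium: assay buffer with matched DMSO; Also added: K+/Tl+ depolarizing stimulus; Dosing: single dose; Timing: dye 90 min, compound 20 min, room temperature; Measured by: kinetic FluxOR thallium fluorescence, 10-s 1-Hz baseline, 110-s post-stimulus read; Read-out: peak-minus-minimum fluorescence over initial fluorescence, negative-control normalized, B-scored.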
# KCNK9 inh: human KCNK9 channel inhibition; Q9NPC2; HEK293 KCNK9, FluxOR thallium flux fluorescence; active compounds read low; B-score at 10 µM; 1.2% of 310,000 active;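 active means ratio B-score over 3 SD below the library mean, with starting fluorescence within 5 SD of its mean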;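 further: negative B-score means less thallium flux so channel inhibition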
# Target sequence (Q9NPC2 whole entry, looked up): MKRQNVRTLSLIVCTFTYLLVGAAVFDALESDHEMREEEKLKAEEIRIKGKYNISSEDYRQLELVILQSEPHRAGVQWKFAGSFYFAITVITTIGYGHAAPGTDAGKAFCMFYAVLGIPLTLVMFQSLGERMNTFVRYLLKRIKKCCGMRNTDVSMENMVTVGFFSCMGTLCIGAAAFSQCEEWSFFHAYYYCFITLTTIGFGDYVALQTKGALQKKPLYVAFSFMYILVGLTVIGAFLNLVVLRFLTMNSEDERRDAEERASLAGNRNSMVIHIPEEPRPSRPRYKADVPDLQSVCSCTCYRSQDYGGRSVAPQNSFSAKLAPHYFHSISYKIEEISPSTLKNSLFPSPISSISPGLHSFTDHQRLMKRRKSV
# KCNQ1 inh: inhibitors of human KCNQ1 potassium channel | P51787 | CHO-K1 KCNQ1, FluxOR thallium flux fluorescence; active compounds read high | B-score at 10 µM | 1.3% of 310,000 active;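 active means compounds whose thallium flux B-score, printed positive for inhibition, exceeds three library SD while starting fluorescence stays within three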;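 further: channel opened by potassium depolarization with thallium stimulus after 20 min compound exposure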
# KCNK3 block: human KCNK3 channel inhibition, primary screen | 0.84% of 340,000 active | B-score at 10 µM | CHO-KCNK3 thallium flux, FluxOR fluorescence; active compounds read low | AID 602410;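 active means B-score under library mean minus 4 SD, starting fluorescence ratio at most library mean plus 5 SD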;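 further: more negative B-score means stronger inhibition of thallium flux through KCNK3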
# Target sequence (O14649 whole entry, looked up): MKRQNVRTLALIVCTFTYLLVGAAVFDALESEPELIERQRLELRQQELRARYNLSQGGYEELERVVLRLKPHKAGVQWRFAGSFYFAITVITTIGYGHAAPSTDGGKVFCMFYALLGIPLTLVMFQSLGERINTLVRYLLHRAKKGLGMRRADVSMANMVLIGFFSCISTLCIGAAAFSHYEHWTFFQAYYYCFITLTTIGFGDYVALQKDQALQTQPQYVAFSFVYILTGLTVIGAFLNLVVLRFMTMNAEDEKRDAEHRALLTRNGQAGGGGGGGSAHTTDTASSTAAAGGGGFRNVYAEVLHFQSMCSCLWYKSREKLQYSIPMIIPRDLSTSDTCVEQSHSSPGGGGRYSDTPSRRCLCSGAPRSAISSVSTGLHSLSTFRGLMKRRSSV
# KCC2 mod: KCC2 (human) Cl- transport modulation | B-score of Tl+ flux slope (higher = more flux/activation; lower = inhibition) at 10 µM | KCC2 cells, thallium flux FluoZin-2 fluorescence | AID 1456 | 2.2% of 190,000 active | Q9H2X9;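 active means thallium flux slope and its plate-corrected score both differing from the plate sample mean at a set confidence after two filtering rounds, in either direction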;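 further: slope of fluorescence scaled to starting intensity during 10 to 20 s after thallium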
# KCC2 sec1: KCC2 (human) modulation, secondary assay; 15% of 3,700 active; AID 1713; shares compounds with KCC2 mod; normalised thallium flux (F/F0 slope) at 10 µM; HEK293-KCC2, thallium flux, FluoZin2 fluorescence; active compounds read high;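 active means thallium flux slope above the same plate's solvent-only control mean plus 3 SD; inconclusive means the two replicate wells disagree; inactive means no significant difference from solvent-only control wells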
# KCC2 bumet counter: thallium flux persisting under bumetanide in KCC2 cells, counter-screen secondary assay | shares compounds with KCC2 mod | HEK293-KCC2 + bumetanide/ouabain, thallium flux FluoZin2; active compounds read high | normalized thallium flux at 10 µM | 49% of 3,700 active | AID 1714;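 active means thallium entry rate above the same plate's blocked-transporter control wells by more than 3 SD; inconclusive means the two repeat wells disagree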;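 further: raw slope of fluorescence over initial fluorescence between 10 and 20 s after thallium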
# KCC2 sec2: confirmation of human KCC2 transport modulators. shares compounds with KCC2 mod. HEK293-KCC2, thallium flux FluoZin2 fluorescence; actives lie on both sides; F/F0 rise rate, 10–20 s post-thallium. normalized thallium flux at 10 µM. 23% of 3,700 active. AID 1715;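 active means thallium flux slope more than 3 SD above or below the plate's solvent-only control mean, mostly below; inconclusive means the two repeat wells disagreed; inactive means no significant shift from solvent-only controls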
# HEK counter1: acts in parental HEK cells, KCC2 counter-screen; shares compounds with KCC2 mod; HEK293 parental cells, thallium flux FluoZin2, ouabain; baseline-ratio fluorescence slope, 10–20 s after thallium; thallium flux rate (normalised fluorescence) at 10 µM; 46% of 3,700 active;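 active means thallium flux rate significantly above the same plate's solvent-only control wells, beyond their mean plus 3 SD; inconclusive means the two replicate wells gave conflicting results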
# KCC2 retest ouab: modulates human KCC2 on retest with ouabain. shares compounds with KCC2 mod. HEK293-KCC2, thallium flux FluoZin2 fluorescence; bidirectional: low = inhibitor, high = activator. raw Tl+ flux slope (below DMSO = inhibition, above = activation) at 10 µM. 48% of 3,700 active;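 active means thallium flux slope beyond 3 SD from same-plate DMSO control mean in most replicates, usually higher, sometimes lower; inconclusive means repeat tests gave conflicting results; inactive means no significant difference from controls in most replicates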;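 further: slope of initial-normalized fluorescence between seconds 10 and 20 after thallium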
# HEK counter2: acts in parental HEK cells, second KCC2 counter-screen; shares compounds with KCC2 mod; HEK293 parental, thallium flux FluoZin-2 fluorescence slope; thallium flux slope at 10 µM; 33% of 3,700 active; AID 1718;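 active means thallium flux slope above the same plate's solvent-control mean plus 3 SD in both duplicate wells; inconclusive means duplicate wells that disagreed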;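 further: run without ouabain in cells lacking the KCC2 cotransporter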
# KCNQ1 inh valid: reconfirmed blocker of the human KCNQ1 potassium channel; shares compounds with KCNQ1 inh; KCNQ1 cell line, FluxOR thallium flux fluorescence; inhibition, % at 10 µM; 93% of 1,600 active; AID 588353;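 active means primary screen active, with duplicate mean exceeding buffer control mean plus 3 SD of buffer wells, cut at about 28% in these data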
# CHO Tl flux: counter-screen for KCNQ1 inhibitors: effect in parental CHO cells; parental CHO-K1, FluxOR thallium flux fluorescence ratio; active compounds read low; zero means no signal rise above baseline; AID 588366; 21% of 1,600 active; shares compounds with KCNQ1 inh; fluorescence ratio (Tl flux) at 10 µM;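 active means mean of duplicate thallium-flux fluorescence ratios in parental host cells more than 5 SD below the buffer control mean, cut at about 0.38 in these data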;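 further: ratio is peak minus minimum fluorescence divided by baseline fluorescence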
# KCNQ2 inh: selectivity of KCNQ1 inhibitors: inhibition of rat KCNQ2 channel; KCNQ2 cells, FluxOR thallium flux fluorescence; AID 651746; inhibition, % at 10 µM; shares compounds with KCNQ1 inh; 71% of 1,600 active;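 active means mean percent inhibition of the KCNQ2 thallium signal more than 5 SD above the buffer-only control wells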;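 further: KCNQ2 expressed in CHO cells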
# KCNQ1 KCNE1 spec: selectivity of KCNQ1 inhibitors: inhibition of human KCNQ1/KCNE1 channel; KCNQ1/KCNE1 cells, FluxOR thallium flux fluorescence; 77% of 1,600 active; AID 652147; inhibition, % at 10 µM; shares compounds with KCNQ1 inh;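 active means mean percent inhibition of duplicate wells above the buffer-only control mean plus 3 SD of those controls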
# KCNK9 block conf: confirmation of human KCNK9 potassium channel inhibitors; 43% of 4,900 active; HEK293 KCNK9 cells, FluxOR thallium flux fluorescence; inhibition, % at 10 µM; shares compounds with KCNK9 inh;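 active means thallium signal inhibited by more than 5 SD of the compound-free buffer control wells, on both duplicate plates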
# Kir2-1 spec: tests whether KCNK9 modulators also affect mouse Kir2.1; 4% of 4,900 active; AID 492993; inhibition, % at 10 µM; Kir2.1 cells, FluxOR thallium flux fluorescence; shares compounds with KCNK9 inh;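 active means thallium signal drop more than 5 SD beyond the mean of the no-compound control wells, seen in both duplicate plates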;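 further: signal is fluorescence rise after thallium addition divided by baseline fluorescence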
# KCNK9 uninduced: second check of KCNK9 modulator effects in non-induced HEK293 cells. AID 492997. 40% of 4,900 active. inhibition, % at 10 µM. shares compounds with KCNK9 inh. FluxOR thallium flux;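 active means thallium signal drop beyond 5 SD of the untreated control mean, on both duplicate plates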
# Hits are given with their value; . = inactive; ? = inconclusive; / = no result given; + = active, no number. Compounds with a hit are over-represented: about 4.1% of the library has one in this group of screens.
SMILES,hERG protect,KCNQ1 act,KCNK9 inh,KCNQ1 inh,KCNK3 block,KCC2 mod,KCC2 sec1,KCC2 bumet counter,KCC2 sec2,HEK counter1,KCC2 retest ouab,HEK counter2,KCNK9 block conf,Kir2-1 spec,KCNK9 uninduced,others
Cc1ccc2c(c1)sc[n+]2Cc1ccccc1,.,.,.,.,.,.,/,/,/,/,/,/,/,/,/,
Cc1ccc2nc(NC(=S)NC(=O)c3ccco3)sc2c1,35.5,57,.,.,.,64.4,0.0244,0.154,0.0568,0.0839,0.0761,0.0425,.,.,.,
CC1Cc2ccccc2N1C(=O)CO/N=C/c1ccccc1OC(F)F (stereo not drawn),.,.,.,.,.,-5.58,.,?,0.0232,?,0.0134,.,.,.,.,
COc1ccccc1/C=C/C=N/n1c(-c2ccc(Cl)cc2)n[nH]c1=S,.,.,.,.,.,13.1,.,0.0226,.,0.0106,0.0308,?,.,.,.,
CCCCNC(=O)c1onc(CSc2cccc3ccccc23)c1C(=O)O,.,.,.,.,.,-4.76,.,.,.,?,0.0179,.,.,.,.,
O=c1oc2ccccc2c(Nc2cc3ccccc3cc2O)c1[N+](=O)[O-],.,.,.,.,.,-4.3,.,.,?,.,0.0161,0.00832,.,.,.,
O=C(COc1cccc(Br)c1)NN=C1c2ccccc2-c2ccccc21,.,.,.,.,.,.,/,/,/,/,/,/,/,/,/,
COc1ccc(OCC(=O)NC(=S)Nc2ccccc2F)cc1,.,.,.,.,.,51.7,0.04,0.0878,0.049,0.0279,0.0508,0.0326,.,.,.,
Cc1c(N2C(=O)/C(=C/c3ccccc3)SC2=S)c(=O)n(-c2ccccc2)n1C,.,.,.,.,.,-7.63,.,?,0.0271,.,0.0144,?,.,.,.,
CCCCn1c(-c2csc(CCC)c2)n[nH]c1=S,.,.,.,.,.,37.2,?,0.0799,0.0442,0.0322,0.0408,0.0314,.,.,.,
COc1cccc(-c2nc(NCCN3CCOCC3)c3ccccc3n2)c1O,.,.,.,.,.,.,.,.,.,.,.,?,/,/,/,
Cc1ccc(-c2csc3ncnc(SCc4ccc(C(=O)O)cc4)c23)cc1,14.8,33,.,.,.,140,.,0.119,0.0948,0.0935,0.107,0.0905,.,.,.,
CCCCn1c(-c2cccnc2)n[nH]c1=S,.,.,.,.,.,.,/,/,/,/,/,/,/,/,/,
O=C1N=c2ccccc2=C1c1sc(=S)n(NC(=O)c2cccc(O)c2)c1O,.,.,.,.,.,.,/,/,/,/,/,/,/,/,/,
Cc1c(Cl)cccc1NC(=O)CNc1ccccc1F,.,.,.,.,.,.,/,/,/,/,/,/,/,/,/,
CCOC(=O)CC1C(=O)NCCN1c1nc2ccc(C)cn2c(=O)c1/C=C1\SC(=S)N(CC(C)C)C1=O (stereo not drawn),.,.,-9.87,8,.,-5.23,0.00351,0.000406,0.0142,0.00326,0.00709,0.0049,45.5%,43.0%,61.5%,
O=C(N/N=C/c1c(F)cccc1Cl)c1cc(C2CC2)[nH]n1,.,.,.,.,.,/,/,/,/,/,/,/,/,/,/,
O=[N+]([O-])c1ccc(Sc2cccc[n+]2[O-])c2nonc12,.,.,-15.7,18,-13.7,8.35,.,0.0229,.,0.0149,.,?,74.5%,66.0%,78.0%,KCNQ1 inh valid=140.0;CHO Tl flux=0.26;KCNQ2 inh=.;KCNQ1 KCNE1 spec=+
COC(=O)C1=NN(C(=O)c2ccccc2)C(O)(c2ccc([N+](=O)[O-])cc2)C1 (stereo not drawn),.,.,.,.,.,/,/,/,/,/,/,/,/,/,/,
CC1CCN(C(=O)c2ccc(NS(=O)(=O)c3cccc4cccnc34)cc2)CC1,.,.,.,.,.,.,/,/,/,/,/,/,/,/,/,
CCOc1ccc(NC(=O)Cn2nnc(C(=O)NCCc3ccc(OC)c(OC)c3)c2N)cc1,.,.,.,.,.,.,/,/,/,/,/,/,/,/,/,
Cc1ccc(/C=C2\SC(=S)N(c3c(C)n(C)n(-c4ccccc4)c3=O)C2=O)cc1,.,.,.,.,.,-3.92,.,?,0.0255,.,0.0145,.,.,.,.,
CC(O)[C@H]1CN=C(N)N1CCCCC1CCCCC1 (stereo partly drawn),.,.,.,.,.,.,/,/,/,/,/,/,/,/,/,
